Experimental data gathered from unrelated publications.
Compare with care: the assays were run in different laboratories. pIC50: −log10 of the molar value.
Cell line: HOP-92
Effect on: cell growth or viability

| Compound | technique | concentration | time | endpoint | value |
| --- | --- | --- | --- | --- | --- |
| COc1ccc(C(=O)/C=C/c2cccnc2)cc1S(N)(=O)=O | SRB | 10 µM | – | inhibition | 44% |
| O=C1Nc2ccccc2C1=NNc1nnc2n1N=C(c1ccccc1)CS2 | SRB | 10 µM | – | inhibition | 36% |
| CCc1n(Cc2ccc3ccccc3n2)cc[n+]1Cc1ccc2ccccc2c1 | SRB | – | – | TGI | 671 nM |
| COc1ccc(C(=O)/C=C/c2cccc(Br)c2)cc1S(N)(=O)=O | SRB | – | 48 h | GI50 | 1800 nM |
| COc1ccc(-c2ccc(-c3ccc(C(=N)N)nc3)s2)cc1 | SRB | – | – | GI50 | 1500 nM |
| CCCCc1n(Cc2ccc3ccccc3n2)cc[n+]1Cc1ccc2ccccc2n1 | SRB | – | – | TGI | 3360 nM |
| COc1cccc(Oc2ccccc2NC(=O)CNC(=O)c2cccc3ccccc23)c1 | SRB | – | 48 h | GI50 | 204 nM |
| O=C1NC(=NCc2cccs2)S/C1=C\c1ccc2ncccc2c1 | – | – | – | pIC50 | 5.22 |
| CCCc1n(Cc2ccc3ccccc3n2)cc[n+]1Cc1ccc2ccccc2n1 | SRB | – | – | TGI | 3230 nM |
| COc1ccc(-c2ccc(-c3ccc(C(=N)N)nc3)s2)cc1Cl | SRB | – | – | GI50 | 1630 nM |
| O=C1NCCc2[nH]c(-c3ccncc3)cc21 | – | – | – | pIC50 | 5.19 |
